Source: article PMC3272422 (Molecular cancer therapeutics, 2011)
Where two headings read alike, the source gives them in different places.

Legend:
[1] = biological target: T1, Recombinant human NQO2 (Homo sapiens, UniProt P16083); assay: Inhibition of recombinant NQO2 enzymatic activity; format: biochemical; conditions: for ΔGexp, experimentally determined binding affinity: derived from IC50 by the Cheng-Prusoff equation; for IC50: 200 μM NRH, DCPIP
T1 sequence (P16083 1-231): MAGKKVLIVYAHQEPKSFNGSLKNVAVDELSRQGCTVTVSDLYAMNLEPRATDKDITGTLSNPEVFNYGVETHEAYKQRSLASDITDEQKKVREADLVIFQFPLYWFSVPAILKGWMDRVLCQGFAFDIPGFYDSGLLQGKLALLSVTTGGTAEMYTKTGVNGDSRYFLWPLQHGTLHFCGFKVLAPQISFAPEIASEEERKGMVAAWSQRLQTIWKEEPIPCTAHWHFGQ

[2] = test system: K562 cells; assay: 96 hour toxicity, XTT assay; format: cell-based; conditions: read-out: 96 hour Toxicity in Cells IC50, K562
[3] = test system: MDA-MB-468 cells; assay: Toxicity in MDA-MB-468 cells, MTT assay; format: cell-based
[4] = test system: Recombinant human NQO1; conditions: previously reported; cited from earlier work
[5] = test system: BT474 cells; assay: CB1954 toxicity in BT474 cells; format: cell-based; conditions: Homo sapiens
[6] = test system: NFκB in Renal Carcinoma cells; conditions: cited from earlier work
[7] = test system: NFκB transcriptional activity in MDA-MB-468 cells; assay: NFκB dual luciferase reporter assay; format: cell-based
In short: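 MDA-MB-468 cells (7×10^5 per 6 cm plate, 24 h attachment) were transfected with 1 µg/plate Cignal NFκB reporter (6× NFκB element-driven firefly, CMV-Renilla) using Oligofectamine in opti-MEM for 5 h at 37 °C. They were then re-fed with RPMI/10% FCS and reseeded into 96-well plates. Cells were pretreated for 1 h with 100 µM NRH and/or 20 ng/mL TNFα, then given test compound (DMSO ≤0.5% final) for 18 h. Passive lysis, dual-luciferase read-out.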

[8] = read-out: IC50 + BSA, presence of 2 μM BSA
[9] = read-out: IC50 – BSA, absence of BSA
[10] = read-out: 96 hour Toxicity in Cells IC50, MDA-MB-468, 96 hour exposure
[11] = IC50 + BSA, presence of 2 μM BSA
[12] = Homo sapiens, MDA-MB-468, read-out: 3hr toxicity (IC50) Inhibitor alone

Structure (SMILES)	ΔGexp, experimentally determined binding affinity [1]	IC50 [1, 8]	IC50 [1, 9]	IC50 ([2]; 96 hour exposure)	IC50 [3, 10]	IC50 ([2]; Homo sapiens, K562, 96 h)	also measured
O=C1c2c(c3c4ccccc4[nH]c3c3[nH]c4ccccc4c23)C(=O)N1Cc1ccccc1 [NSC628440]	-8.485 kcal/mol	9.8 ± 0.92 µM	0.66 ± 0.08 µM	0.75 ± 0.76 µM	4 ± 0.021 µM		inhibition of NQO1 [4]: relatively weak inhibitor
NC(=O)c1cc(N2CC2)c([N+](=O)[O-])cc1[N+](=O)[O-] [CB1954, 5-(-aziridin-1-yl)-2,4-dinitrobenzamide, reference compound]							proliferation of MDA-MB-468 cells ([3]; 100μM CB1954 plus 100μM NRH, 3 hours): about 25%; IC50 ([3]; Homo sapiens, MDA-MB-468, 3 h, read-out: IC50 of CB1954 alone): > 1000 µM; IC50 ([5]; BT-474, read-out: IC50 of CB1954, absence of NRH): > 1000 µM; IC50 ([5]; BT-474, read-out: IC50 of CB1954, presence of 100μM NRH): 1000 µM
Cc1c2cnccc2c(C)c2c1c1ccccc1n2CCNCc1ccccc1 [NSC164016]	-10.74 kcal/mol	3 ± 1.21 µM	0.02 ± 0.01 µM	0.7 ± 0.29 µM	0.43 ± 0.24 µM		
Nc1cc2c(cc1[N+](=O)[O-])[nH]c1c(-c3ccccc3)nccc12 [NSC620318]	-9.197 kcal/mol	4.1 ± 1.05 µM	0.2 ± 0.01 µM	35 ± 33 µM	22 ± 9.1 µM		
CCN(CC)CCCC(C)Nc1c2ccc(Cl)cc2nc2ccc(OC)cc12 (stereo not drawn) [NSC14229, Quinacrine]	-9.197 kcal/mol					4 ± 3.6 µM	IC50 [1, 11]: 8.5 ± 1.6 µM; IC50 ([1]; IC50 – BSA, absence of BSA): 0.2 ± 0.05 µM; basal and induced activity of NFκB [6]: effectively suppressed
NC(=O)C1=CN([C@@H]2O[C@H](CO)[C@@H](O)[C@H]2O)C=CC1 [NRH, N-ribosyl nicotinamide, reference compound]							toxicity of NRH itself ([3]; 1μM to 1mM NRH): no toxicity; NFκB activity (luciferase) ([7]; 100μM NRH, without TNFα): stimulates NFκB activity
N=C(N)c1ccc(-c2ccc(-c3ccc(C(=N)N)cc3)o2)cc1 [NSC305831]	-8.513 kcal/mol					27 ± 35 µM	IC50 [1, 11]: 2.8 ± 0.61 µM; IC50 [3, 12]: 114 ± 52 µM
Oc1ccc(/C=C/c2cc(O)cc(O)c2)cc1 [Resveratrol, reference compound]						72 ± 5.1 µM	IC50 [3, 12]: > 100 µM
Cc1c(-c2ccc(C(=N)N)cc2)oc(-c2ccc(C(=N)N)cc2)c1C [NSC305836]	-10.07 kcal/mol	0.2 ± 0.09 µM	0.05 ± 0.01 µM	5.5 ± 3.6 µM	3.9 ± 2.5 µM		
Cc1c2ccncc2c(C)c2c1[nH]c1ccccc12 [NSC71795]	-10.07 kcal/mol	0.24 ± 0.09 µM	0.05 ± 0.01 µM	0.73 ± 0.6 µM	0.27 ± 0.2 µM		
Cc1ccc(NC(=O)c2ccc(CN3CCN(C)CC3)cc2)cc1Nc1nccc(-c2cccnc2)n1 [Imatinib, reference compound]						0.68 ± 0.51 µM	
Nc1c2ccccc2nc2ccccc12 [NSC13000, 9-aminoacridine]						1 ± 1.4 µM	IC50 [3, 12]: 23 ± 5.1 µM; NFκB transcriptional (luciferase) activity ([7]; 0.1μM NSC13000, cells with or without 100μM NRH): reduces the luciferase activity; basal and induced activity of NFκB [6]: effectively suppressed
